Experimental data: the EternaBench riboswitch data

System: MS2 coat protein
Assay: apparent Kd, MS2 coat protein; higher = weaker binding; RNA-MaP array; FMN 200 µM where present
Outline: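 Stalled E. coli RNA polymerase transcribed the designs on Illumina sequencing-chip clusters. SNAP-549-labelled MS2 coat protein was titrated from 0.7 or 1.5 nM, doubling to 3 µM, without and then with constant ligand, in 100 mM Tris-HCl pH 7.5, 80 mM KCl, 4 mM MgCl2, BSA, DTT, yeast tRNA and Tween-20. Per-cluster binding curves were fitted to green signal normalised to red-channel RNA signal and control-cluster median Fmax. The apparent Kd is the median of the filtered fits.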

[1] = designed as: OFF switch for flavin mononucleotide, no ligand
[2] = ligand present: flavin mononucleotide, designed as: OFF switch for flavin mononucleotide
[3] = designed as: ON switch for flavin mononucleotide, no ligand
[4] = ligand present: flavin mononucleotide, designed as: ON switch for flavin mononucleotide

ACUCAGUCAGGAUAUCGUUAAUUUAAUUGUUUGUAUUAGUUCGAGAAGGGACAUGAGGAUCACCCAUGUACUCA
apparent Kd [1]: 31.7 nM
apparent Kd [2]: 87.4 nM

ACAGCGUGAGGAUAUACAUGAGGAUCACCCAUGUAUGGCAGGUUAUCCUGUCGUGAGUGUAGAAGGCACGCUGU
apparent Kd [1]: 17.4 nM
apparent Kd [2]: 58.9 nM

ACAAUAAACUAGAAGGUGGUGAUACAUGAGGAUCACCCAUGUAUAGUACUGAGGAUAUGGAUGAUUGAAGUGAAUAUCGUAGCA
apparent Kd [3]: 111 nM
apparent Kd [4]: 86 nM

UCAAAUACUGAGGAUAUAACGACUGAAUCCGCGUUAGAAGGUAGUACAUGAGGAUCACCCAUGUCAACCAGAGG
apparent Kd [2]: 18.7 nM

GCCAUCGUAUGAGGAUAUGGCACCGAACCGGUGCCAGAAGGCAUGUCAAUAGACAUGAGGAUCACCCAUGUGUUAUCGAUGGCA
apparent Kd [3]: 147 nM
apparent Kd [4]: 13.1 nM

UGUUGUUCAGGAUAUGAUGUAUAAUACAUGAGGAUCACCCAUGUAGGUCCUGAUUUGGCGUCAGAAGGGAAUGUUG
apparent Kd [1]: 27.7 nM
apparent Kd [2]: 31 nM

UUACUCAUGUAAGGAUAUGUAGCCGAAACGGCUGCAGAAGGUACUAAAAUACAUGAGGAUCACCCAUGUCUUUUUAAUUUAGAC
apparent Kd [3]: 216 nM
apparent Kd [4]: 50.9 nM

UCCAAACAUGAGGAUCACCCAUGUGAGGAUAUGAUACUAUGUACUUCGGUACAUAGUAUCAGAAGGCACAUCCA
apparent Kd [1]: 13.6 nM
apparent Kd [2]: 22.2 nM

CCUGGAGGAAAACAGACGAAGUGGCCAGAAGGUGAAUGCCACAUGAGGAUCACCCAUGUUUCGAUCAAGGAUAUGGUUUCUCAC
apparent Kd [3]: 329 nM
apparent Kd [4]: 161 nM

CUAUAUAAUACCUCAUGUACAUGAGGAUCACCCAUGUUAACUUAGGAUAUAUUUAUAUUGAUAGAGUAGAAGGAAGUACUAUUU
apparent Kd [1]: 15.8 nM
apparent Kd [2]: 13.8 nM

AACAGUACAGGAUAUACAUGAGGAUCACCCAUGUGACAAUUAAGUGGCGUACCACAAAGUAGAAGGGUACUGGA
apparent Kd [1]: 28.2 nM
apparent Kd [2]: 150 nM

GGUCCAUUAUGAGGAUAUGGCACCUUAUUGGUGCCAGAAGGCAUGUGUAUUCACAUGAGGAUCACCCAUGUAAUAAAUUGGACC
apparent Kd [3]: 87.2 nM
apparent Kd [4]: 20 nM

UGUGUGUGGCAGGAUAUGCAGGUAAUAGGACGGGUAGAAGGGUCUACAUGAGGAUCACCCAUGUGGCCGGUUGG
apparent Kd [1]: 16.1 nM
apparent Kd [2]: 16 nM

CCUCGACGGUAGGAUAUCGUCAAACUAUUGUGAUGAGAAGGACUGACAUGAGGAUCACCCAUGUUAACGUGAUA
apparent Kd [1]: 20.2 nM
apparent Kd [2]: 25.3 nM

CCAAGAAUAGGAUAUACACGAUGUCAGCUUCUAUACAUCGCACAUGAGGAUCACCCAUGUAGAAGGGUUCUCUC
apparent Kd [1]: 735 nM
apparent Kd [2]: 823 nM

UUUGCAUUCCGAGGAUAUUCAUAUAAUAAAUAAACAUGAGGAUCACCCAUGUGGCGAAAGCCUAGGGAGAAGGCGGUUUGCUUU
apparent Kd [3]: 139 nM
apparent Kd [4]: 25.7 nM

AUAAAGUCAGGAUAUGUAAAAAUAACGAAAGUUAUAAAUAAACAGAAGGGACAUGAGGAUCACCCAUGUAAAAU
apparent Kd [1]: 32.3 nM
apparent Kd [2]: 39.6 nM

AGUCUGCUAGGAUAUACAUGAGGAUCACCCAUGUCUAUCAAAAGACUAUUAACCUGGUGUAGAAGGAGCUUGUA
apparent Kd [1]: 11.1 nM
apparent Kd [2]: 12.5 nM

UCUGGUCGAGGAUAUGCGUAAUGUGUUACGGCACGAGGUCUACAUGAGGAUCACCCAUGUAGAAGGCGAUCAGA
apparent Kd [1]: 13.9 nM
apparent Kd [2]: 12.7 nM

UUACAUACAAAGUUACAUGAGGAUCACCCAUGUUUAUUGGGAAGAAGGGUAACAGUAUUACAUAUAUAGGAUAUUUCACAAAUG
apparent Kd [3]: 409 nM
apparent Kd [4]: 251 nM

GCUCUAUGCUAGAAGGCGUGAAACAUGAGGAUCACCCAUGUCAGAGAAAUGAGGAUAUAGCAUAGAGCAAAAGACGGAAACGUC
apparent Kd [3]: 11.1 nM
apparent Kd [4]: 5.61 nM

UAUACACAUGAGGAUCACCCAUGUGAGGAUAUGUACAACAACCCGACGGUGUUGUUGUACAGAAGGCACAAAUA
apparent Kd [1]: 80.2 nM
apparent Kd [2]: 59.8 nM

GGACGACCCAUUAACAUGAGGAUCACCCAUGUCAAAAGACAUGAGGAUAUGGUACCUAAUUGGUACCAGAAGGCAUGGUCGUCC
apparent Kd [3]: 1470 nM
apparent Kd [4]: 107 nM

CACGCCUAGGAGAAGGGCCCACUAUAGGGUAAAUGCUGUUCUCACAUGAGGAUCACCCAUGUGCGGCAGGAUAUCCACGCGUAA
apparent Kd [1]: 7.28 nM
apparent Kd [2]: 34.6 nM

UUCGCUAAGGUGUAGCGAGACUUGCAAGAAGGGUGAUGCACAUGAGGAUCACCCAUGUAAGCCUUACAGGAUAUUGCUUGCCGA
apparent Kd [3]: 600 nM
apparent Kd [4]: 220 nM

CGAAAUGAUAGAGGAUAUGUUUUACAUGAGGAUCACCCAUGUGUACAUGGAUUAAUAUAUAAGUAACAGAAGGCUAUUCAAUCG
apparent Kd [1]: 18.6 nM
apparent Kd [2]: 17.3 nM

UCUCGUGUUCAGAAGGGCAAUCAACGAACAUGAGGAUCACCCAUGUUCUGCAGGAUAUGAACGGGUGGGAGCCCUGCGAAGGGA
apparent Kd [3]: 167 nM
apparent Kd [4]: 25.5 nM

UGGUAGGGAGGAUAUCGGAGACCAAACAUGAGGAUCACCCAUGUGCCAUCCCGUGUAUCUUGAGAAGGUUCUACCA
apparent Kd [1]: 14.8 nM
apparent Kd [2]: 23.4 nM

GGGUACGUCGGAGGAUAUCAUGUAAAUACAUGAGGAUCACCCAUGUCGAUGGAGACAUCGGAGAUUGAGAAGGCCGAUGUACCG
apparent Kd [3]: 192 nM
apparent Kd [4]: 8.89 nM

AAUUAUUUACAGAAGGAGUUAAAAGGAGUAUUACUAGGAUAUGUUCACAUGAGGAUCACCCAUGUCAUAUUGGGAUUUAUUUUU
apparent Kd [1]: 22.5 nM
apparent Kd [2]: 22.6 nM

GAGAAGUCAGGAUAUGCUGCUCGUCACUUGCGUGAUGAGUAGCAGAAGGGACAUGAGGAUCACCCAUGUAAAGC
apparent Kd [1]: 47.3 nM
apparent Kd [2]: 53.6 nM

UGUGCUAUGUAGAAGGCAGAUCUGAUUCAGAUCUGAGGAUAUACAUGAGGAUCACCCAUGUUAUGCACCAGCACGAGAGUGCAU
apparent Kd [1]: 17.7 nM
apparent Kd [2]: 91.8 nM

UGUUAUUUGACAGGAUAUUGAUUGUUAAGUUUUUACAUGAGGAUCACCCAUGUUGUUCAUUCGUACAAGAAGGGUCAAGUUUUU
apparent Kd [3]: 72.8 nM
apparent Kd [4]: 27.2 nM

UCGUGCCGGGUUGCGAGCGACCCACAUGAGGAUCACCCAUGUAGAAGGACCAGCGUCGGCCCUUGGUAGGAUAUACAUGAACUC
apparent Kd [1]: 113 nM
apparent Kd [2]: 152 nM

UCGCUGCGAGGAUAUACAUGAGGAUCACCCAUGUACGGGUCCGGGUCUUCGUCCAUUAGUAGAAGGCGCAGUGA
apparent Kd [1]: 52.8 nM
apparent Kd [2]: 325 nM

AUACCUUAUGAGAAGGCGAUCAUGAAACAUGAUCGAGGAUAUCAUGUAAACAUGAGGAUCACCCAUGUAUGGGUAUUAUGGUAG
apparent Kd [3]: 34 nM
apparent Kd [4]: 10.5 nM

CGGAUUAUGUGAGGAUAUAAUCGUUUCCAUUGAUUAGAAGGCACAUGAGGAUCACCCAUGUGGCAUGUAAAGCCAUGUGACGCG
apparent Kd [1]: 108 nM
apparent Kd [2]: 109 nM

UCCGCGCGCGUAGGAUAUACAUGAGGAUCACCCAUGUACCCAGAUGGCUUCCUGAAUCUUGCAAUGUAGAAGGACGCCCGUGGG
apparent Kd [1]: 37.9 nM
apparent Kd [2]: 42.5 nM

AGUCAUACAGGAUAUACAUGAGGAUCACCCAUGUAUAUCCAAAAAAAAUGAUCCUCAUGUAGAAGGGUAUGACA
apparent Kd [1]: 15.9 nM
apparent Kd [2]: 10.5 nM

GUUGUUUAUGUAGGAUAUGCGAGGCGAGCCUAAGCAGAAGGACAUGAGGAUCACCCAUGUAUUGCGGUCUGCGUUCAGAUCGCU
apparent Kd [1]: 32.4 nM
apparent Kd [2]: 135 nM

CAUUCAUGUCUAGGAUAUGAGUGACAAGCGCGAAGUUUUUUCGCCGCUAGCUCAGAAGGAGACAUGAGGAUCACCCAUGUAAGG
apparent Kd [1]: 24.1 nM
apparent Kd [2]: 9.96 nM

AACUAGUCAGGAUAUACGAACAUGUCAAAAAACAUGAAGGGACAUGAGGAUCACCCAUGUAGAAGGGACUAGCA
apparent Kd [1]: 37.8 nM
apparent Kd [2]: 223 nM

CCGGAAAUGCAGGAUAUCGUAUCGGAAACGAUACGAGAAGGGUAUACAUGAGGAUCACCCAUGUGUCCUACCGG
apparent Kd [1]: 22.6 nM
apparent Kd [2]: 21.4 nM

GUGGUCAGACAUGAGGAUCACCCAUGUGGAAUAAAUAACGGACAGGAUAUGCAAUAUAGGAUAUAGUAGAAGGGUUGAUUGGUG
apparent Kd [3]: 56.5 nM
apparent Kd [4]: 60.6 nM

GAAGGGCCUCGAGGAUAUCGCUGCGGUCGUUUGACAUGAGGAUCACCCAUGUGAGAAGGCGAGGCUACUAACCAUGCCCGUUAU
apparent Kd [1]: 31.3 nM
apparent Kd [2]: 148 nM

AAACACGGACAUGAGGAUCACCCAUGUGGCGAAAGCCUUGGAAGAAGGCCGUAUGCAAAGCAUACGGAGGAUAUUCAUACCGUG
apparent Kd [3]: 15.6 nM
apparent Kd [4]: 5.85 nM

UGGUACUAGGGAGGAUAUGGGAAGAUACAUGAGGAUCACCCAUGUUUAAGAAUGGCGAGAGGCAACUAGAAGGCCCUAGUACCU
apparent Kd [3]: 271 nM
apparent Kd [4]: 15.6 nM

GCUAAGCGAAUUAAGAUGAAUAGAACAUGAGGAUCACCCAUGUAGGAUAUGCUACACAAAGUGUAGCAGAAGGACAAGCUUAGC
apparent Kd [1]: 20.2 nM
apparent Kd [2]: 25.4 nM

GCACGGUAUGUAGGAUAUGCAUAGCAUUGCUAUGCAGAAGGACAUGAGGAUCACCCAUGUAUGUAUUCCAUACAUUUCCCGUGC
apparent Kd [1]: 5.73 nM
apparent Kd [2]: 5.74 nM

UUGGACGUCGUAGGAUAUGUAGGAUAUUCCCACAUGAGGAUCACCCAUGUUGACAUGGAAGAAGGACAGAAGGACGAUGUCCAU
apparent Kd [3]: 4.05 nM
apparent Kd [4]: 3.47 nM

UCGGCGCGAGGAUAUGCGGUUUGUGCUUUGGGCCCUGGCGUACAUGAGGAUCACCCAUGUAGAAGGCGCGCCGC
apparent Kd [1]: 19.5 nM
apparent Kd [2]: 19.6 nM

CAGCAAAAGUAGAAGGCAGUACUGAUUCAGUACUGAGGAUAUACAUGAGGAUCACCCAUGUAUUCCAGCUGAAUAAUAAAAUAU
apparent Kd [1]: 5.43 nM
apparent Kd [2]: 5.63 nM

GGCGGCGCGGGCCACCGCAGGGCCAGAAGGACAUGAGGAUCACCCAUGUGGCAGAACAGGGCGGUGUAGGAUAUGGCAGGCUCG
apparent Kd [1]: 35.5 nM
apparent Kd [2]: 76.2 nM

UCAUUAUAAAUCCAUCAUAACUACAUGAGGAUCACCCAUGUGCAGGAUAUCGAUGGUUUAACUAUCGAGAAGGGCAUUUACAGA
apparent Kd [1]: 47.8 nM
apparent Kd [2]: 146 nM

UUUGGGUGGCUGGAGGAUAUUCGAGUGGUUACAUGAGGAUCACCCAUGUGUCGCGCGGUACACGAGGAGAAGGCUGGCGGCCGUU
apparent Kd [3]: 50.8 nM
apparent Kd [4]: 22.4 nM
